Sampled rows, rich in hits. Any-hit rate of the full collection: about 2.2%.
M5 PAM = human M5 muscarinic receptor positive allosteric modulators, primary screen, CHO-K1 cells, Fluo-8 calcium fluorescence; CHO-K1 hM5, ACh EC20 PAM; 0% = ACh EC20, 100% = ACh EC100; activation, % at 3 µM; 360,000 compounds, 0.3% hits; AID 624038, 2012;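 active means activation above the run cutoff, the mean activation of all test compounds plus 3 SD, cut at about 18% in these data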
Target sequence (P08912 whole entry, looked up): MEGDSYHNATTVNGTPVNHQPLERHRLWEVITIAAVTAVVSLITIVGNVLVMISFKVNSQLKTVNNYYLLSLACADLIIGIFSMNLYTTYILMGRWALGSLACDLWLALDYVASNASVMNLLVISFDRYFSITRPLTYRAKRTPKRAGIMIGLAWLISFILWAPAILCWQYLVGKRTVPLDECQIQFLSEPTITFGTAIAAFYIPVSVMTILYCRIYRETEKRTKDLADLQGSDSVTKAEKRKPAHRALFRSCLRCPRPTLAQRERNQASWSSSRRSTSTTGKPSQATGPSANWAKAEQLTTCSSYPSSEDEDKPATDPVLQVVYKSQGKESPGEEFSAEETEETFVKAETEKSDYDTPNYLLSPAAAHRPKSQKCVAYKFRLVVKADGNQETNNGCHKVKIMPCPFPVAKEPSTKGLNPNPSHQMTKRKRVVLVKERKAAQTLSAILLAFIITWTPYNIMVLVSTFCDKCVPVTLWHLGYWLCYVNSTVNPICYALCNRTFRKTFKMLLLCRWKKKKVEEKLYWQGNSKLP
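System – CHO-K1 hM5 cells · Compound – 3 µM, single dose · Incubation – compound preincubation 140 s before EC20 acetylcholine addition · Technique – Fluo-8 calcium fluorescence · Measure – Max/basal fluorescence ratio as % of EC20–EC100 ACh window · Benchmarks – low control EC20 acetylcholine (0%), high control EC100 acetylcholine (100%) · Replication – singlicate, one well per test compound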
CHRM5 agonist = human M5 muscarinic receptor agonists, primary screen, CHO-K1 cells, Fluo-8 calcium fluorescence. activation, % at 3 µM. 360,000 compounds, 0.19% hits. Muscarinic acetylcholine receptor M5 (Homo sapiens), P08912. CHO-K1 hM5 cells; 0% DMSO wells, 100% maximal acetylcholine response. AID 624037, 2012;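 active means activation above the run's mean over test compounds plus 3 SD, cut at about 23% in these data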;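 further: signal is peak over basal fluorescence ratio across the kinetic read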
M1 antag = human M1 muscarinic receptor antagonists, primary screen, CHO-K1 cells, Fluo-8 calcium fluorescence, 1536-well | inhibition, % at 3 µM | CHO-K1 hM1, ACh EC80 antagonist | 360,000 compounds, 1.3% hits;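 active means percent inhibition above its own plate's cutoff, namely the mean of that plate's compound wells plus 3 SD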;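 further: peak over basal fluorescence ratio during 140 s after agonist addition; 0% = ACh EC80 plus DMSO and 100% = DMSO alone without agonist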
CHRM1 agonist = human M1 muscarinic receptor agonists, primary screen, Fluo-8 calcium fluorescence, CHO-K1 cells, HTS | 360,000 compounds, 0.33% hits | CHO-K1 hM1, agonist mode; 0% DMSO, 100% acetylcholine EC100 | Muscarinic acetylcholine receptor M1 (Homo sapiens), P11229 | activation, % at 3 µM;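 active means activation above the run's mean compound activation plus 3 SD, cut at about 16% in these data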;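 further: peak over basal fluorescence ratio within a 140 s kinetic read after compound addition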
CHRM5 antagonist = human M5 muscarinic receptor antagonists, primary screen, CHO cells, Fluo-8 calcium fluorescence; Muscarinic acetylcholine receptor M5 (Homo sapiens), P08912; 360,000 compounds, 0.59% hits; inhibition, % at 3 µM; AID 624040, 2012; CHO-hM5 cells, ACh EC80;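 active means inhibition above a per-plate cutoff, the mean of that plate's test compounds plus 3 SD, cut at about 27% in these data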;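 further: 0% = acetylcholine EC80 with DMSO and 100% = DMSO without agonist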
M1 PAM = human M1 muscarinic receptor positive allosteric modulators, primary screen, CHO-K1 cells, Fluo-8 calcium fluorescence, 1536-well; AID 588819, 2011; 360,000 compounds, 0.088% hits; CHO-K1 hM1, ACh EC20; 0% = ACh EC20, 100% = maximal ACh; activation, % at 3 µM; in the data active means activation above about 19%, passing the limit was not always enough
Active calls of the source: *; . = no result given.

SMILES	M5 PAM	CHRM5 agonist	M1 antag	CHRM1 agonist	CHRM5 antagonist	M1 PAM
CCOC(=O)C1CCN(S(=O)(=O)c2cn(C)c(=O)n(C)c2=O)CC1	-11	-1	32*	-10	10	-22
O=C1N[C@@H](c2ccccc2)COC(=O)[C@H](Cc2ccc(F)cc2)C/C=C\C[C@H]1CC(=O)N(CCO)Cc1ccccc1	18*	3	0	-1	-5	3
CCN(CC(=O)Nc1cc(Cl)ccc1C)C(=O)c1cc([N+](=O)[O-])ccc1N1CCOCC1	-3	-4	-17	-7	6	10
Cc1ccc(S(=O)(=O)N2c3ccccc3OCC2C(C)(C)C)cc1 (stereo unspecified)	21*	12	6	-1	-12	-2
CCSc1nsc(NC(=O)Nc2cccc(OC)c2)n1	-16	14	27*	4	20	-14
O=[N+]([O-])c1ccc(Nc2ccccc2)c2nonc12	-8	7	-1	6	-1	-4
Cc1cc(/C=C2/SC(=S)N(c3cccc(C(F)(F)F)c3)C2=O)c(C)n1-c1cccnc1	-15	3	43*	6	21	-21
Cc1ccc(Cl)c(NC(=O)COC(=O)c2cc[n+]([O-])cc2)c1Cl	-7	-1	-8	3	23	15
COc1ccc(-c2nn(-c3ccccc3)cc2C(=O)NC(=S)N2CCOCC2)cc1OC	-5	2	1	-3	1	-4
O=C1NC[C@@H](c2ccccc2)OC(=O)[C@H](Cc2ccc(F)cc2)C/C=C\C[C@H]1CC(=O)N(CCO)Cc1ccccc1	-31	2	16	-6	21	-8
CC(C)CNC(=O)C1CCCN(C(=O)NCc2ccccc2)C1 (stereo unspecified)	4	0	1	-6	10	-11
CC(C(=O)c1ccc(-c2ccccc2)cc1)[n+]1cccc(NC(=O)c2ccccc2)c1 (stereo unspecified)	-7	-19	50*	-9	12	-25
COc1cc2c(cc1Cl)/C(=C\CCN(C)C)c1ccccc1S2	-18	-4	66*	-4	25	-17
O=C1NN=C2CCCCCCC12 (stereo unspecified)	-34	-6	98*	-7	24	-29
CC(C)CCOc1cccc(OCC(=O)Nc2ccncc2)c1	-14	9	26	0	33*	-14
O=C(Nc1nnc(-c2cccs2)o1)c1cccc(C(F)(F)F)c1	-16	15	-4	41*	4	-8
OC(CNCCC(c1ccccc1)c1ccccc1)COc1ccccc1 (stereo unspecified)	-30	-15	31*	-6	15	-15
CSC(=NS(=O)(=O)c1ccc(N)cc1)NS(=O)(=O)c1cccs1	0	-1	-5	-1	11	1
O=C(Nc1ccc(-n2cccn2)cc1)C1CCCCN1Cc1cccc2cccnc12 (stereo unspecified)	12	-7	18	-5	-14	-12
O=C(CN1CCOCC1)N1c2ccccc2Sc2ccc(Cl)cc21	-9	-3	20	-8	8	-17
CCCCNc1c(-c2ccc(OC)c(Sc3ccc(OC)cc3)c2)nc2ccccn12	-31	-3	50*	-4	27*	-20
Cc1cnc(C(=O)OCC(=O)N2c3ccccc3NC(=O)C2(C)C)cn1	3	-1	-10	-3	2	7
COC(=O)c1ccc(C2C(C(C)=O)=C(C)Nc3ncnn32)cc1 (stereo unspecified)	-7	-1	102*	-11	4	-32
CN1CCN(CCC(=O)N2c3ccccc3Sc3ccc(Cl)cc32)CC1	-15	-7	57*	-7	9	-27
O=C(Nc1ccncc1)Nc1ccc(F)c(Cl)c1	-16	13	8	4	17	0
SMILES	M5 PAM	CHRM5 agonist	M1 antag	CHRM1 agonist	CHRM5 antagonist	M1 PAM
CCOc1ccccc1NC(=O)CN1C(=O)NC(Cc2c[nH]c3ccccc23)C1=O (stereo unspecified)	-1	1	0	-3	2	3
O=c1cc(NS(=O)(=O)c2ccccc2)nc(SCc2c(Cl)cccc2Cl)[nH]1	-5	1	21	-4	1	-10
O=C(CN1CCN(CCOCCO)CC1)N1c2ccccc2Sc2ccc(Cl)cc21	-33	-14	93*	-6	2	-21
CC(C)Cc1ccc(C(=O)Nc2ccc(Cc3ccncc3)cc2)o1	-17	-15	-5	-7	-2	-6
COc1ccc(NS(=O)(=O)c2ccc(-c3coc(C)n3)cc2)cc1OC	-14	7	63*	5	51*	-17
COc1ccc(-c2csc(Nc3ccc(S(=O)(=O)Nc4cc(C)on4)cc3)n2)cc1C	-12	15	46*	-5	5	-4
CCN(C(=O)COc1ncnc2ccc(Br)cc12)C1CCS(=O)(=O)C1 (stereo unspecified)	0	2	-3	-4	5	5
O=[N+]([O-])c1ccccc1CNc1ccc(F)c(Cl)c1	-7	-2	-8	-5	13	5
Cc1ccc(/C=C/C(=O)N2CCC(Cc3ccccc3)CC2)cc1	-3	-1	8	-7	4	-4
CN1CCN(c2ccc([N+](=O)[O-])cc2C(=O)c2ccc(Br)cc2)CC1	-18	-7	21*	-7	37*	-24
CN1CCN(C(=O)CN(C2CCCCC2)S(=O)(=O)c2ccc(Br)cc2)CC1	1	-6	2	18*	-15	-2
Cc1cccc(NC(=O)C2CCN(S(=O)(=O)c3c(C)noc3/C=C/c3ccco3)CC2)n1	-6	5	5	-3	10	-3
O=C1/C(=C/c2cccc(Br)c2)SC(=S)N1CCC(=O)N(CCO)c1ccccc1	9	2	-9	-2	4	8
CC(C)(CO)Cc1cc(C(C)(C)C)c(O)c(C(C)(C)C)c1	-2	-1	-28	-1	3	-1
CN1CCc2cccc3c2C1Cc1ccc(O)c(O)c1-3 (stereo unspecified)	-7	36*	-20	8	4	-3
Cc1ccc(NC(=O)c2ccccc2NS(=O)(=O)c2ccc(F)cc2)cc1S(=O)(=O)N1CCCCC1	-18	6	13	1	35*	-6

Compound activity deposited in PubChem by The Scripps Research Institute Molecular Screening Center.
